Consider five compounds from PMC6013806 (Chemical Science, 2016).

In general, pKi refers to the Ki on a negative log10 scale, so that one unit is a factor of ten. A higher pKi goes with a small Ki.

For data set [1], the system named is MMP-2 in rat renal myofibroblasts. Put plainly: MMP-2 levels by gelatin zymography, rat renal myofibroblasts. Format: cell-based. The method, boiled down:
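Rat renal myofibroblasts were isolated from injured kidneys 3 days after unilateral ureteric obstruction. They were exposed to test compound at 16.8 nM (≃100 ng mL−1) for 72 h, with or without an RXFP1 antagonist (relaxin B-chain Arg13/Arg17→Lys); H2 relaxin was run at equivalent concentration. MMP-2 in media diluted 1:5–1:10 was read by gelatin zymography and densitometry. Three experiments were run in duplicate.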

Data set [2] has as its target T1, human RXFP1 (Homo sapiens, UniProt Q9HBX9).
T1 sequence (Q9HBX9 1-757): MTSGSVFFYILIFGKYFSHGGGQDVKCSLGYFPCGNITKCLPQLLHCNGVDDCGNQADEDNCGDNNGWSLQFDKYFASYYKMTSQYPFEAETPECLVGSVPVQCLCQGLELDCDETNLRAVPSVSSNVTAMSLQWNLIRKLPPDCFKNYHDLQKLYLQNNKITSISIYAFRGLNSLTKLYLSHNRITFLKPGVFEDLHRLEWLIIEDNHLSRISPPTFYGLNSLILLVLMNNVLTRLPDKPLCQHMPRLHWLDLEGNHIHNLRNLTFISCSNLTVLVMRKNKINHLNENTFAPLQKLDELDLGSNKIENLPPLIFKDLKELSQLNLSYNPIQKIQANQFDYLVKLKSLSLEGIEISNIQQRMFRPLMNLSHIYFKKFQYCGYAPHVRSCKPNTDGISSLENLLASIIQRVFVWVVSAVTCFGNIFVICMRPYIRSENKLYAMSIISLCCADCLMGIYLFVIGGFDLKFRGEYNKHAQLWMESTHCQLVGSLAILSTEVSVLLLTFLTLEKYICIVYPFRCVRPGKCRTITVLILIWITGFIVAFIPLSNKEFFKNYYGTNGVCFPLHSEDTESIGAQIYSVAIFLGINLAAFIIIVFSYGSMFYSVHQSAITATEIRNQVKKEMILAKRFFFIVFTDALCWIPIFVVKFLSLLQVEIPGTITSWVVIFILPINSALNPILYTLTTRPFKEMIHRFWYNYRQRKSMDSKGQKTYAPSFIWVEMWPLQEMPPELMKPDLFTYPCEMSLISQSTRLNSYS
Kind of data set: Competition binding with europium-labelled H2 relaxin in HEK-RXFP1 cells. The note with it: HEK-293T cells stably expressing RXFP1; compared with B7-33. The method, boiled down: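 Whole-cell competition binding on HEK-293T cells stably transfected with RXFP1. Cells were grown in RPMI 1640 with 10% FCS, penicillin, streptomycin and 2 mM L-glutamine, then plated on poly-L-lysine-coated wells. Eu3+-labelled H2 relaxin was competed by increasing concentrations of unlabelled test peptide. % specific binding was measured in triplicate wells, repeated ≥3 times; one-site fit gave pIC50.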

Data set [3] has as its target T1, human RXFP1. Kind of data set: cAMP reporter gene assay, HEK-293T cells expressing human RXFP1. Format: cell-based. The note with it: HEK-293T cells stably expressing RXFP1. The method in brief:
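HEK-293T cells expressing human RXFP1 were co-transfected with a pCRE β-galactosidase cAMP reporter plasmid and plated. After 24 h they were incubated with increasing concentrations of test peptide in parallel with H2 relaxin. Points were run in triplicate, with ≥3 independent experiments; pEC50 values were derived.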
(Reporter assays use an easily measured gene product as a stand-in for the process of interest.)

For data set [4] the following is noted: cited from earlier work.
For data set [5] the following is noted: cited from earlier work. The source holds these as a separate data set.
Data set [6] concerns the target Relaxin Family Peptide Receptor 1 (RXFP1), human, stably expressed in HEK-293T cells (human) (UniProt Q9HBX9). Kind of data set: competition binding with Eu3+-labelled H2 relaxin on whole cells.

On to `Cc1cc(Cn2cnc3c2C[C@@H](C(=O)O)N(C(=O)C(c2ccccc2)c2ccccc2)C3)ccc1N(C)C` [PD123319], for which the “effect of antagonist alone on basal MMP-2 expression” value in data set [1] (antagonist alone) is “neither the RXFP1 nor AT2 receptor antagonists alone affected basal MMP-2 expression”. Further, in data set [1] (rat renal myofibroblasts treated with B7-33), the “effect of antagonist on MMP-promoting effects of B7-33” value is reported as “completely blocked”.

Take “AcB7-33: Acetylated B7-33 (Ac-VIKLCGRELVRAQIAICGMSTWSKRSL-NH2; cysteine pairing not given here; UniProt P04090 31-57, looked up, fragment)”: in the data set with human RXFP1 [2], the “binding affinity at HEK-RXFP1 (in words)” value is reported as “no change”. In the data set with human RXFP1 [3], the “cAMP activity at HEK-RXFP1 (in words)” value is recorded as “no change”.

Regarding “B1-29: native H2 relaxin B-chain with 29 residues”, the functional activity result in data set [4] was “functionally inactive”. In addition, the solubility in water entry in data set [5] is listed as “insoluble in water”.

In data set [6], “B7-33 (H2 relaxin B-chain-only analogue) (peptide)” showed a pKi of 5.54.

In turn, Human gene-2 relaxin (ligand) returned a pKi in data set [6] of 8.96.
